In brackets after ≈: the same amount, converted by molar mass.
Legend:
[1] = Mutagenicity in Salmonella typhimurium TA100 in presence of rat S9 fraction by Ames test; format: toxicity, subcellular; conditions: salmonella enterica subsp. enterica serovar typhimurium
In short: (§1)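 Ames bacterial mutagenicity test in S. typhimurium TA98 and TA100. Run with and without metabolic activation by rat S9 fraction.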

[2] = Aqueous solubility of the compound in pH 7.4 phosphate buffer measured after 24 hrs by LC-MS/MS-based shake flask method; format: physicochemical
[3] = Octanol-phosphate buffer partition co-efficient, log D of the compound at pH 7.4 after 2 hrs by LC-MS/MS-based shake flask method; format: physicochemical
In short: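 Distribution between octanol and water at pH 7.4.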

[4] = Mutagenicity in Salmonella typhimurium TA98 in presence of rat S9 fraction by Ames test; format: toxicity, subcellular; conditions: salmonella enterica subsp. enterica serovar typhimurium; in short: as §1
[5] = Intrinsic clearance in human hepatocytes assessed per million cells at 1 uM measured after 2 to 60 mins by LC-MS/MS analysis; format: ADME, cell-based, Hepatocyte; conditions: read-out: CLH
[6] = Intrinsic clearance in rat hepatocytes assessed per million cells at 1 uM measured after 2 to 60 mins by LC-MS/MS analysis; format: ADME, cell-based, Hepatocyte; conditions: read-out: CLH
In short: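 Rat hepatocyte incubation of the compound; intrinsic clearance measured after incubation.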

[7] = Mutagenicity in Salmonella typhimurium TA100 in absence of rat S9 fraction by Ames test; format: toxicity; conditions: salmonella enterica subsp. enterica serovar typhimurium; in short: as §1
[8] = Passive apparent permeability across apical to basolateral side in human Caco2 cells at pH 6.5; format: ADME, cell-based; conditions: Caco-2, pH 6.5
In short: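 Passive permeability across Caco-2 monolayers, measured in the A to B direction at pH 6.5.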

[9] = biological target: T1, Arachidonate 5-lipoxygenase-activating protein (Homo sapiens) (UniProt P20292); test: Inhibition of FLAP in human whole blood assessed as reduction in calcium ionophore-stimulated LTB4 production preincubated for 4 hrs followed by calcium ionophore stimulation and measured after 20 mins by EIA; format: tissue-based
T1 sequence (whole entry): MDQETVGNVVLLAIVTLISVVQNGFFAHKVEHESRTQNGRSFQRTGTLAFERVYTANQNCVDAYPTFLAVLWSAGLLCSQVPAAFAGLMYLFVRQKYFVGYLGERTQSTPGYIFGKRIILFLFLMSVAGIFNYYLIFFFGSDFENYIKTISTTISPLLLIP
In short: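 Fresh human whole blood was incubated with compound for 4 h, then stimulated with calcium ionophore, and LTB4 production was measured as the 5-LO pathway read-out. IC50 was also converted to a free value: IC50 × (Fu/100), where Fu = 100 − human plasma protein binding (%).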

[10] = Mutagenicity in Salmonella typhimurium TA98 in absence of rat S9 fraction by Ames test; format: toxicity; conditions: salmonella enterica subsp. enterica serovar typhimurium; in short: as §1
[11] = biological target: T2, Arachidonate 5-lipoxygenase-activating protein (Homo sapiens, UniProt P20292); test: Inhibition of [3H]MK0591 binding to human FLAP expressed in […] cell membranes measured after 60 to 80 mins by microbeta scintillation counting method
T2 sequence (P20292 whole entry): T1 sequence (whole entry)

Row | SMILES | solubility thermodynamic at 24 h [2] [µM] | logD at 2 h [3] | hepatocyte CLint at 1 µM [5] [µL/min/1e6 cells] | hepatocyte CLint at 1 µM [6] [µL/min/1e6 cells] | Papp A→B [8] [×10⁻⁶ cm/s] | fIC50 [9] [nM] | IC50 [11] [µM] | Activity [1] | Activity [4] | Activity [7] | Activity [10]
1 | CCn1ncc(NC(=O)[C@@H]2CCCC[C@H]2C(=O)c2ccc(-c3cc(C)n[nH]3)cc2)c1C(N)=O | 329 (≈ 148 µg/mL) | 2.9 | 4.9 | 8.6 | 9.2 | 16 |  | Toxic | Toxic | Toxic | Toxic
2 | Cc1cc(-c2ccc(C(=O)[C@@H]3CCCC[C@H]3C(=O)Nc3c(C)nn(C)c3C(N)=O)cc2)n[nH]1 | 399 (≈ 179 µg/mL) | 2.6 | < 1 | 5.7 | 1.4 | 8 | 0.101 | Toxic | Toxic | Toxic | Toxic
3 | Cc1cc(-c2ccc(C(=O)[C@@H]3CCCC[C@H]3C(=O)Nc3cn(C)nc3C(N)=O)cc2)[nH]n1 |  |  |  |  |  | 22 |  |  |  |  | 
4 | Cc1cc(-c2ccc(C(=O)[C@@H]3CCCC[C@H]3C(=O)Nc3cnn(C)c3C(=O)O)cc2)[nH]n1 | 599 (≈ 261 µg/mL) | 0.2 | 3.2 |  | 0.21 | 570 | 0.017 |  |  |  | 

The next lines start with results.

Row | solubility thermodynamic at 24 h [2] [µM] | logD at 2 h [3] | hepatocyte CLint at 1 µM [5] [µL/min/1e6 cells] | hepatocyte CLint at 1 µM [6] [µL/min/1e6 cells] | Papp A→B [8] [×10⁻⁶ cm/s] | fIC50 [9] [nM] | IC50 [11] [µM] | SMILES | Activity [1] | Activity [4] | Activity [7] | Activity [10]
5 | 60 (≈ 26.1 µg/mL) |  | 12.4 | 14 |  |  |  | Cc1cc(-c2ccc(C(=O)[C@@H]3CCCC[C@H]3C(=O)Nc3cn(C)nc3C(N)=O)cc2)n[nH]1 | Non-Toxic | Non-Toxic | Non-Toxic | Non-Toxic
6 | 496 (≈ 216 µg/mL) | 2.1 |  |  |  | 487 | 0.241 | Cc1cc(-c2ccc(C(=O)[C@@H]3CCCC[C@H]3C(=O)Nc3cnn(CC(N)=O)c3)cc2)[nH]n1 |  |  |  | 
7 | 225 (≈ 91.2 µg/mL) | 3.1 | 4 | 12.8 | 20.5 | 7.4 | 0.059 | Cc1cc(-c2ccc(C(=O)[C@@H]3CCCC[C@H]3C(=O)Nc3cn(C)nc3C)cc2)n[nH]1 | Non-Toxic | Non-Toxic | Non-Toxic | Non-Toxic
